In ChEMBL document CHEMBL1146365, “Synthesis and biological evaluation of new N-(2-hydroxy-4(or 5)-nitro/aminophenyl)benzamides and phenylacetamides as antimicrobial agents” (2007):
Values after ≈ are worked out from the molar mass of the structure shown.

Columns and labels:
[1] = test system: Escherichia coli; assay: Antibacterial activity against Escherichia coli ATCC assessed after 24 hrs by serial dilution method
[2] = test system: Klebsiella pneumoniae; assay: Antibacterial activity against Klebsiella pneumoniae isolate assessed after 24 hrs by serial dilution method; assay type: functional
Procedure, shortened: (§1)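 Strains were subcultured twice on MHA at 37 °C overnight. Inoculum was diluted from McFarland 0.5 to 10^5 cfu/ml, giving 10^4 cfu/ml in wells. Solvent, medium and organism-only controls were included. Incubated 37 °C, humid chamber, 24 h, in triplicate. MIC = lowest concentration with no macroscopic growth.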

[3] = test system: Bacillus subtilis; assay: Antibacterial activity against drug-resistant Bacillus subtilis assessed after 24 hrs by serial dilution method
[4] = test system: Candida albicans; assay: Antifungal activity against Candida albicans isolate assessed after 48 hrs by serial dilution method; assay type: functional
Procedure, shortened: (§2)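 Broth microdilution per CLSI M27-A in RPMI-1640 with L-glutamine, MOPS-buffered pH 7, with 2-fold compound dilutions. Yeasts were subcultured twice on SDA at 35 °C for 24–48 h. Inoculum was diluted from McFarland 0.5 to 10^4 cfu/ml, giving 10^3 cfu/ml in wells. Incubated 35 °C, humid chamber, 48 h, in triplicate. MIC = lowest concentration with no macroscopic growth.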

[5] = test system: Klebsiella pneumoniae; assay: Antibacterial activity against Klebsiella pneumoniae RSHM 574 assessed after 24 hrs by serial dilution method
[6] = test system: Bacillus subtilis; assay: Antibacterial activity against Bacillus subtilis ATCC 6633 assessed after 24 hrs by serial dilution method; assay type: functional; details: ATCC 6633, 24 h
Procedure, shortened: as §1

[7] = test system: Escherichia coli; assay: Antibacterial activity against Escherichia coli isolate assessed after 24 hrs by serial dilution method; assay type: functional
Procedure, shortened: as §1

[8] = test system: Pseudomonas aeruginosa; assay: Antibacterial activity against Pseudomonas aeruginosa ATCC […] assessed after 24 hrs by serial dilution method
[9] = test system: Pseudomonas aeruginosa; assay: Antibacterial activity against Pseudomonas aeruginosa isolate assessed after 24 hrs by serial dilution method; assay type: functional
Procedure, shortened: as §1

[10] = test system: Staphylococcus aureus; assay: Antibacterial activity against Staphylococcus aureus ATCC 25923 assessed after 24 hrs by serial dilution method; assay type: functional; details: ATCC 25923, 24 h
Procedure, shortened: as §1

[11] = test system: Candida albicans; assay: Antifungal activity against Candida albicans ATCC 10231 assessed after 48 hrs by serial dilution method; assay type: functional; details: ATCC 10231, 48 h
Procedure, shortened: as §2

[12] = test system: Staphylococcus aureus; assay: Antibacterial activity against drug-resistant Staphylococcus aureus assessed after 24 hrs by serial dilution method

Compound	MIC [1] [µg/mL]	MIC [2] [µg/mL]	MIC [3] [µg/mL]	MIC [4] [µg/mL]	MIC [5] [µg/mL]	MIC [6] [µg/mL]	MIC [7] [µg/mL]	MIC [8] [µg/mL]	MIC [9] [µg/mL]	MIC [10] [µg/mL]	MIC [11] [µg/mL]	MIC [12] [µg/mL]
Nc1ccc(NC(=O)Cc2ccc(Cl)cc2)c(O)c1	125 (≈ 452 µM)	250 (≈ 903 µM)	62.5 (≈ 226 µM)	125 (≈ 452 µM)	125 (≈ 452 µM)	250 (≈ 903 µM)	125 (≈ 452 µM)	125 (≈ 452 µM)	125 (≈ 452 µM)	62.5 (≈ 226 µM)	125 (≈ 452 µM)	31.2 (≈ 113 µM)
O=C(Cc1ccc(Cl)cc1)Nc1ccc([N+](=O)[O-])cc1O	125 (≈ 408 µM)	125 (≈ 408 µM)	31.2 (≈ 102 µM)	125 (≈ 408 µM)	125 (≈ 408 µM)	250 (≈ 815 µM)	125 (≈ 408 µM)	125 (≈ 408 µM)	250 (≈ 815 µM)	125 (≈ 408 µM)	125 (≈ 408 µM)	125 (≈ 408 µM)
CC1COc2c(N3CCN(C)CC3)c(F)cc3c(=O)c(C(=O)O)cn1c23 (centres undefined) [OFLOXACIN]	–	64 (≈ 177 µM)	32 (≈ 88.6 µM)	–	64 (≈ 177 µM)	> 4100	32 (≈ 88.6 µM)	8 (≈ 22.1 µM)	–	> 4100	–	> 4100
Nc1ccc(NC(=O)Cc2ccc(F)cc2)c(O)c1	62.5 (≈ 240 µM)	125 (≈ 480 µM)	62.5 (≈ 240 µM)	125 (≈ 480 µM)	125 (≈ 480 µM)	250 (≈ 961 µM)	125 (≈ 480 µM)	125 (≈ 480 µM)	125 (≈ 480 µM)	125 (≈ 480 µM)	125 (≈ 480 µM)	62.5 (≈ 240 µM)
CCc1ccc(C(=O)Nc2ccc([N+](=O)[O-])cc2O)cc1	125 (≈ 437 µM)	125 (≈ 437 µM)	15.6 (≈ 54.5 µM)	125 (≈ 437 µM)	500 (≈ 1750 µM)	250 (≈ 873 µM)	125 (≈ 437 µM)	250 (≈ 873 µM)	250 (≈ 873 µM)	62.5 (≈ 218 µM)	125 (≈ 437 µM)	125 (≈ 437 µM)
CCc1ccc(C(=O)Nc2cc(N)ccc2O)cc1	125 (≈ 488 µM)	62.5 (≈ 244 µM)	31.2 (≈ 122 µM)	62.5 (≈ 244 µM)	62.5 (≈ 244 µM)	62.5 (≈ 244 µM)	125 (≈ 488 µM)	62.5 (≈ 244 µM)	125 (≈ 488 µM)	15.6 (≈ 60.9 µM)	62.5 (≈ 244 µM)	15.6 (≈ 60.9 µM)
CCc1ccc(C(=O)Nc2ccc(N)cc2O)cc1	125 (≈ 488 µM)	250 (≈ 975 µM)	31.2 (≈ 122 µM)	125 (≈ 488 µM)	125 (≈ 488 µM)	250 (≈ 975 µM)	250 (≈ 975 µM)	250 (≈ 975 µM)	250 (≈ 975 µM)	125 (≈ 488 µM)	125 (≈ 488 µM)	7.8 (≈ 30.4 µM)
O=C(Cc1ccc(Br)cc1)Nc1ccc([N+](=O)[O-])cc1O	125 (≈ 356 µM)	125 (≈ 356 µM)	125 (≈ 356 µM)	250 (≈ 712 µM)	250 (≈ 712 µM)	31.2 (≈ 89 µM)	250 (≈ 712 µM)	250 (≈ 712 µM)	250 (≈ 712 µM)	250 (≈ 712 µM)	250 (≈ 712 µM)	125 (≈ 356 µM)
O=C(Nc1ccc([N+](=O)[O-])cc1O)c1ccc(Br)cc1	62.5 (≈ 185 µM)	125 (≈ 371 µM)	1.95 (≈ 5.78 µM)	125 (≈ 371 µM)	125 (≈ 371 µM)	3.9 (≈ 11.6 µM)	250 (≈ 742 µM)	250 (≈ 742 µM)	250 (≈ 742 µM)	7.8 (≈ 23.1 µM)	250 (≈ 742 µM)	500 (≈ 1480 µM)
Cc1ccc(CC(=O)Nc2ccc(N)cc2O)cc1	125 (≈ 488 µM)	250 (≈ 975 µM)	62.5 (≈ 244 µM)	250 (≈ 975 µM)	125 (≈ 488 µM)	62.5 (≈ 244 µM)	250 (≈ 975 µM)	125 (≈ 488 µM)	250 (≈ 975 µM)	250 (≈ 975 µM)	125 (≈ 488 µM)	62.5 (≈ 244 µM)
O=C(Nc1cc([N+](=O)[O-])ccc1O)c1ccccc1	125 (≈ 484 µM)	250 (≈ 968 µM)	62.5 (≈ 242 µM)	250 (≈ 968 µM)	125 (≈ 484 µM)	7.8 (≈ 30.2 µM)	250 (≈ 968 µM)	125 (≈ 484 µM)	250 (≈ 968 µM)	31.2 (≈ 121 µM)	125 (≈ 484 µM)	15.6 (≈ 60.4 µM)
Nc1ccc(O)c(NC(=O)c2ccccc2)c1	125 (≈ 548 µM)	250 (≈ 1100 µM)	62.5 (≈ 274 µM)	125 (≈ 548 µM)	125 (≈ 548 µM)	15.6 (≈ 68.3 µM)	250 (≈ 1100 µM)	125 (≈ 548 µM)	250 (≈ 1100 µM)	31.2 (≈ 137 µM)	125 (≈ 548 µM)	31.2 (≈ 137 µM)
OC(Cn1cncn1)(Cn1cncn1)c1ccc(F)cc1F [FLUCONAZOLE]	–	–	–	512 (≈ 1670 µM)	–	–	–	–	–	–	4 (≈ 13.1 µM)	–
CCc1ccc(C(=O)Nc2cc([N+](=O)[O-])ccc2O)cc1	125 (≈ 437 µM)	125 (≈ 437 µM)	31.2 (≈ 109 µM)	62.5 (≈ 218 µM)	250 (≈ 873 µM)	3.9 (≈ 13.6 µM)	250 (≈ 873 µM)	62.5 (≈ 218 µM)	250 (≈ 873 µM)	7.8 (≈ 27.2 µM)	125 (≈ 437 µM)	7.8 (≈ 27.2 µM)
C[C@@H]1[C@H](O)[C@@H](C)/C=C/C=C/C=C/C=C/C=C/C=C/C=C/[C@H](O[C@@H]2O[C@H](C)[C@@H](O)[C@H](N)[C@@H]2O)C[C@@H]2O[C@](O)(C[C@@H](O)C[C@@H](O)[C@H](O)CC[C@@H](O)C[C@@H](O)CC(=O)O[C@H]1C)C[C@H](O)[C@H]2C(=O)O [AMPHOTERICIN B]	–	–	–	128 (≈ 139 µM)	–	–	–	–	–	–	–	–
Nc1ccc(NC(=O)c2ccc(F)cc2)c(O)c1	250 (≈ 1020 µM)	250 (≈ 1020 µM)	125 (≈ 508 µM)	125 (≈ 508 µM)	125 (≈ 508 µM)	125 (≈ 508 µM)	250 (≈ 1020 µM)	125 (≈ 508 µM)	250 (≈ 1020 µM)	62.5 (≈ 254 µM)	125 (≈ 508 µM)	15.6 (≈ 63.4 µM)
CC(C)(C)c1ccc(C(=O)Nc2ccc(N)cc2O)cc1	125 (≈ 440 µM)	125 (≈ 440 µM)	7.8 (≈ 27.4 µM)	62.5 (≈ 220 µM)	125 (≈ 440 µM)	15.6 (≈ 54.9 µM)	125 (≈ 440 µM)	62.5 (≈ 220 µM)	62.5 (≈ 220 µM)	15.6 (≈ 54.9 µM)	62.5 (≈ 220 µM)	7.8 (≈ 27.4 µM)
O=C(Nc1cc([N+](=O)[O-])ccc1O)c1ccc(F)cc1	125 (≈ 453 µM)	125 (≈ 453 µM)	62.5 (≈ 226 µM)	62.5 (≈ 226 µM)	31.2 (≈ 113 µM)	3.9 (≈ 14.1 µM)	125 (≈ 453 µM)	62.5 (≈ 226 µM)	125 (≈ 453 µM)	7.8 (≈ 28.2 µM)	62.5 (≈ 226 µM)	15.6 (≈ 56.5 µM)
Cc1ccc(CC(=O)Nc2cc(N)ccc2O)cc1	–	250 (≈ 975 µM)	–	125 (≈ 488 µM)	–	15.6 (≈ 60.9 µM)	250 (≈ 975 µM)	–	250 (≈ 975 µM)	31.2 (≈ 122 µM)	125 (≈ 488 µM)	–
Nc1ccc(O)c(NC(=O)Cc2ccc(F)cc2)c1	–	250 (≈ 961 µM)	–	125 (≈ 480 µM)	–	15.6 (≈ 59.9 µM)	250 (≈ 961 µM)	–	250 (≈ 961 µM)	62.5 (≈ 240 µM)	250 (≈ 961 µM)	–
CO[C@H]1/C=C/O[C@@]2(C)Oc3c(C)c(O)c4c(O)c(c(/C=N/N5CCN(C)CC5)c(O)c4c3C2=O)NC(=O)/C(C)=C\C=C\[C@H](C)[C@H](O)[C@@H](C)[C@@H](O)[C@@H](C)[C@H](OC(C)=O)[C@@H]1C [RIFAMPIN]	> 4100	256 (≈ 311 µM)	256 (≈ 311 µM)	–	16 (≈ 19.4 µM)	–	62.5 (≈ 75.9 µM)	32 (≈ 38.9 µM)	32 (≈ 38.9 µM)	> 4100	–	512 (≈ 622 µM)
CC1(C)S[C@@H]2[C@H](NC(=O)[C@H](N)c3ccccc3)C(=O)N2[C@H]1C(=O)O.O.O.O [AMPICILLIN TRIHYDRATE]	> 4100	256	8	–	1020	16	500	4	2	64	–	> 4100
